Assay results from PubChem BioAssay AID2727 (Broad Institute, 2010).
This is one part of the list. Calls of active or inactive are those of the source.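 The calls were made as follows: active = inhibition above about 80% in every replicate, not just on average (limit read from the data); inconclusive = at least half of replicates past the limit, but not all; inactive = fewer than half of replicates past the limit.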

test: luminescence inhibition in constitutive-on V. harveyi, confirmation, counter-screen for LuxS inhibitor project, strain BB721, luminescence readout (AID 2727); settings: Vibrio harveyi BB721 luminescence, 9 h; at 7.5 µM; stronger effect = higher value
In short: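 Material: Vibrio harveyi BB721, quorum sensing constitutively active; times: 9 h, 30 °C; compound: 45 nL per well from 10 mM compound stock; read-out basis: luminescence reduction; medium: AB (autoinducer bioassay) growth medium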

| SMILES | inhibition |
| --- | --- |
| O=C(Cn1cnc2ccccc2c1=O)Nc1cccc(S(=O)(=O)N2CCCCC2)c1 | 85.6% (active) |
| S=C(NCc1ccc(Cl)cc1)NC1CCCCC1 | 94.1% (active) |
| COc1cccc(NC(=O)NCc2ccc(F)cc2)c1 | 94.6% (active) |
| Cc1ccc(Oc2cnn(-c3ccccc3)c(=O)c2Br)cc1 | 99.2% (active) |
| O=C(COc1ncnc2ccccc12)NC(=O)NCc1ccccc1 | 95.7% (active) |
| Cc1cc(CN(C)C(=O)c2cc(COc3ccc(C)c(C)c3)on2)n[nH]1 | 96% (active) |
| Cc1ccc(NC(=O)C2CC2c2ccccc2)cc1 (stereo not drawn) | 94.8% (active) |
| Cc1ccccc1C(=O)Nc1ccc(N2CCCCCC2)cc1 | 91.4% (active) |
| N/C(=N\OC(=O)CCc1ccccc1)c1cccnc1 | 91.1% (active) |
| CN(Cc1cnccn1)C(=O)c1cc(COc2cccc(C(F)(F)F)c2)on1 | 96% (active) |
| CCOC(=O)c1nn(-c2cccc(C)c2)cc1C(=O)c1ccccc1 | 87.7% (active) |
| Cc1nn(CC(=O)Nc2ccc(F)cc2)c(=O)c2ccccc12 | 98.5% (active) |
| O=C(Nc1ccc(F)c(Cl)c1)C1CCN(S(=O)(=O)c2cccnc2)CC1 | 97.7% (active) |
| Cc1cc(C(=O)OCC(=O)Nc2ccc(F)c(F)c2)c(C)o1 | 97.5% (active) |
| Cc1cccc(CSc2ccc(-c3cccs3)nn2)c1 | 94.7% (active) |
| COc1ccc(/C(N)=N/OC(=O)Cc2ccccc2)cc1 | 93.6% (active) |
| CC(C)(C)c1ccc(OC2=CS(=O)(=O)c3ccccc32)cc1 | 92.5% (active) |

| SMILES | inhibition |
| --- | --- |
| Cc1ccc(NS(=O)(=O)c2ccc3c(c2)NC(=O)CO3)cc1 | 92% (active) |
| O=C(COC(=O)C1CCCCC1)Nc1ccc([N+](=O)[O-])cc1 | 93.7% (active) |
| CC(CNc1ccc([N+](=O)[O-])cc1)NC(=O)c1ccccc1Br (stereo not drawn) | -4.57% (inactive) |
| O=C(/C=C/c1ccc2c(c1)OCO2)NCc1ccc(F)cc1 | 94% (active) |
| COC(=O)C1CCN(C(=O)c2ccc3oc(Cc4ccc(Cl)cc4)nc3c2)CC1 | 95.6% (active) |
| Cc1ccc(Cc2nc(-c3cccc(C)c3)no2)cc1 | 92.5% (active) |
| O=C(CCC(=O)c1cccs1)Nc1nc2ccccc2s1 | 97.5% (active) |
| O=C1COc2ccc(S(=O)(=O)Nc3ccc(OC(F)(F)F)cc3)cc2N1 | 96.7% (active) |
| O=C(/C=C/c1ccc2c(c1)OCCO2)c1ccc(O)cc1 | 93.3% (active) |
| O=C(c1cc(-c2cccc(O)c2)on1)N1CCc2ccccc2C1 | 93.6% (active) |
| Cc1ccccc1NC(=O)CCOc1ccccc1 | 90.7% (active) |
| CCOc1ccc(/C=N/NC(N)=S)cc1 | 92.7% (active) |
| O=S(=O)(Nc1cccc(Oc2ccc(Cl)cc2)n1)c1ccc(F)cc1 | 99.6% (active) |
| CC(=O)c1cccc(OCc2cc(C(=O)NC(C)Cc3cccnc3)no2)c1 (stereo not drawn) | 92.4% (active) |
| COC(=O)c1ccc(SCc2ccccc2)nc1 | 96.4% (active) |
| Cc1ccsc1C(=O)OCC(=O)c1cc2ccccc2o1 | 95.1% (active) |
